# Columns and labels:
# UO-31 = test: Concentration required to kill 50% of human UO-31 renal cancer cells; format: functional
# Summary of the method: (§1)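 NCI 60-cell human cancer panel run at the National Cancer Institute. Cells exposed to compound for 48 h, with a sulforhodamine B read-out.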
# SK-MEL-2 = test: Concentration required to kill 50% of human SK-MEL-2 melanoma cells; format: functional
# Summary of the method: (§2)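 NCI 60-cell-line human tumour panel. Continuous 48 h drug exposure, then sulforhodamine B assay for cell viability. […] GI50 and TGI are generated from the same curves.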
# SW-620 = test: Concentration required to kill 50% of human SW-620 colon cancer cells; format: functional; summary of the method: as §2
# OVCAR-4 = test: Concentration required to kill 50% of human OVCAR-4 ovarian cancer cells; format: functional; summary of the method: as §2
# K562 [1] = test: The concentration required for inhibiting the growth of the human K562 chronic myeloid leukemia cells by 50%; format: functional, cell-based
# Summary of the method: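 Drug exposure was […] in the dark, then cells were washed and plated at 10⁴ cells/well, eight wells per sample, and incubated 4 days. MTT was added for 5 h, formazan dissolved in DMSO and read at 550 nm.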
# DU-145 = test: Concentration required to kill 50% of human DU-145 prostate cancer cells; format: functional; summary of the method: as §2
# A549 = test: Concentration required to kill 50% of human A549/ATCC non-small cell lung cancer cells; format: functional; summary of the method: as §2
# 786-0 = test: Concentration required to kill 50% of human 786-0 renal cancer cells; format: functional; summary of the method: as §2
# CAKI-1 = test: Concentration required to kill 50% of human CAKI-1 renal cancer cells; format: functional; summary of the method: as §2
# NCI-H522 = test: Concentration required to kill 50% of human NCI-H522 non-small cell lung cancer cells; format: functional; summary of the method: as §2
# PC-3 = test: Concentration required to kill 50% of human PC-3 prostate cancer cells; format: functional; summary of the method: as §2
# K562 [2] = test: Concentration required to kill 50% of human K-562 leukemia cells; format: functional; summary of the method: as §2
# [3] = Concentration required to kill 50% of human RPMI-8226 leukemia cells; format: functional; summary of the method: as §2
# LOX IMVI = test: Concentration required to kill 50% of human LOX IMVI melanoma cells; format: functional; summary of the method: as §2
# SF-268 = test: Concentration required to kill 50% of human SF-268 CNS cancer cells; format: functional; summary of the method: as §2
# NCI-H322M = test: Concentration required to kill 50% of human NCI-H322M non-small cell lung cancer cells; format: functional; summary of the method: as §2
# Hs-578T = test: Concentration required to kill 50% of human Hs 578.T breast cancer cells; format: functional; summary of the method: as §2
# NCI-H23 = test: Concentration required to kill 50% of human NCI-H23 non-small cell lung cancer cells; format: functional; summary of the method: as §2
# OVCAR-8 = test: Concentration required to kill 50% of human OVCAR-8 ovarian cancer cells; format: functional; summary of the method: as §2
# BT-549 = test: Concentration required to kill 50% of human BT-549 breast cancer cells; format: functional; summary of the method: as §2
# [4] = Concentration required to kill 50% of human T-47D breast cancer cells; format: functional, Cancer cell lines; summary of the method: as §1
# KM12 = test: Concentration required to kill 50% of human KM12 colon cancer cells; format: functional; summary of the method: as §2
# SK-OV-3 = test: Concentration required to kill 50% of human SK-OV-3 ovarian cancer cells; format: functional; summary of the method: as §2
# HCC 2998 = test: Concentration required to kill 50% of human HCC2998 colon cancer cells; format: functional; summary of the method: as §2
# NCI-H226 = test: Concentration required to kill 50% of human NCI-H226 non-small cell lung cancer cells; format: functional; summary of the method: as §2
# OVCAR-3 = test: Concentration required to kill 50% of human OVCAR-3 ovarian cancer cells; format: functional; summary of the method: as §2
# COLO 205 = test: Concentration required to kill 50% of human COLO 205 colon cancer cells; format: functional; summary of the method: as §2
# HCT-15 = test: Concentration required to kill 50% of human HCT-15 colon cancer cells; format: functional; summary of the method: as §2
# MDA-MB-231 = test: Concentration required to kill 50% of human MDA-MB-231/ATCC breast cancer cells; format: functional; summary of the method: as §2
# [5] = Concentration required to kill 50% of human U-251 CNS cancer cells; format: functional; summary of the method: as §1
# [6] = The concentration required for inhibiting the growth of the murine B16-F0 melanoma cells by 50%; format: functional; conditions: Mus musculus, B16F0
# Summary of the method: (§3)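 MTT growth inhibition in murine lines grown in DMEM with 10% FBS, HEPES, glutamine, pen/strep at 37 °C, 5% CO2. Seeded 80 000 cells/well, continuous drug exposure (DMSO stock diluted in DMEM) for 72 h, quadruplicate wells per concentration. MTT added for 4 h, formazan dissolved in acid 2-propanol, read at 570 nm (reference 630 nm). IC50 extrapolated from averaged absorbance curves.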
# SN12C = test: Concentration required to kill 50% of human SN12C renal cancer cells; format: functional; summary of the method: as §2
# HOP-92 = test: Concentration required to kill 50% of human HOP-92 non-small cell lung cancer cells; format: functional; summary of the method: as §2
# SK-MEL-5 = test: Concentration required to kill 50% of human SK-MEL-5 melanoma cells; format: functional; summary of the method: as §2
# IGROV-1 = test: Concentration required to kill 50% of human IGROV1 ovarian cancer cells; format: functional; summary of the method: as §2
# Malme-3M = test: Concentration required to kill 50% of human MALME-3M melanoma cells; format: functional; summary of the method: as §2
# NCI-H460 = test: Concentration required to kill 50% of human NCI-H460 non-small cell lung cancer cells; format: functional; summary of the method: as §2
# MCF7S = test: Concentration required to kill 50% of human MCF-7 breast cancer cells; format: functional; summary of the method: as §2
# MOLT-4 = test: Concentration required to kill 50% of human MOLT-4 leukemia cells; format: functional; summary of the method: as §2
# MDA-N = test: Concentration required to kill 50% of human MDA-N breast cancer cells; format: functional; summary of the method: as §2
# OVCAR-5 = test: Concentration required to kill 50% of human OVCAR-5 ovarian cancer cells; format: functional; summary of the method: as §2
# A498 = test: Concentration required to kill 50% of human A-498 renal cancer cells; format: functional; summary of the method: as §2
# SF-295 = test: Concentration required to kill 50% of human SF-295 CNS cancer cells; format: functional; summary of the method: as §2
# SNB-75 = test: Concentration required to kill 50% of human SNB-75 CNS cancer cells; format: functional; summary of the method: as §2
# SF-539 = test: Concentration required to kill 50% of human SF-539 CNS cancer cells; format: functional; summary of the method: as §2
# SNB-19 = test: Concentration required to kill 50% of human SNB-19 CNS cancer cells; format: functional; summary of the method: as §2
# UACC-62 = test: Concentration required to kill 50% of human UACC-62 melanoma cells; format: functional; summary of the method: as §1
# NCI/ADR-RES = test: Concentration required to kill 50% of human NCI/ADR-RES breast cancer cells; format: functional; summary of the method: as §2
# TK-10 = test: Concentration required to kill 50% of human TK-10 renal cancer cells; format: functional; summary of the method: as §1
# HCT-116 = test: Concentration required to kill 50% of human HCT116 colon cancer cells; format: functional; summary of the method: as §2
# HT-29 = test: Concentration required to kill 50% of human HT-29 colon cancer cells; format: functional; summary of the method: as §2
# EKVX = test: Concentration required to kill 50% of human EKVX non-small cell lung cancer cells; format: functional; summary of the method: as §2
# RXF 393 = test: Concentration required to kill 50% of human RXF 393 renal cancer cells; format: functional; summary of the method: as §2
# L1210 = test: The concentration required for inhibiting the growth of the murine L1210 leukemia cells by 50%; format: functional, cell-based; conditions: Mus musculus; summary of the method: as §3
# HL-60 = test: Concentration required to kill 50% of human HL-60 leukemia cells; format: functional; summary of the method: as §2
# ACHN = test: Concentration required to kill 50% of human ACHN renal cancer cells; format: functional; summary of the method: as §2
# SK-MEL-28 = test: Concentration required to kill 50% of human SK-MEL-28 melanoma cells; format: functional; summary of the method: as §2
# HOP-62 = test: Concentration required to kill 50% of human HOP-62 non-small cell lung cancer cells; format: functional; summary of the method: as §2
compound,measurement,setting,value
COc1cc2cc(C(=O)Nc3cc(N)c4ccccc4c3CCCl)[nH]c2c(OC)c1OC [CENTANAMYCIN],Log 10 LC50,UO-31,>-4.3
same,Log 10 LC50,SK-MEL-2,-6.74
same,Log 10 LC50,SW-620,>-4.3
same,Log 10 LC50,OVCAR-4,>-4.3
same,IC50,K562 [1],45 nM
same,Log 10 LC50,DU-145,>-4.3
same,Log 10 LC50,A549,>-4.3
same,Log 10 LC50,786-0,-4.58
same,Log 10 LC50,CAKI-1,>-4.3
same,Log 10 LC50,NCI-H522,-5.53
same,Log 10 LC50,PC-3,-4.81
same,Log 10 LC50,K562 [2],>-4.3
same,Log 10 LC50,[3],>-4.3
same,Log 10 LC50,LOX IMVI,-4.75
same,Log 10 LC50,SF-268,>-4.3
same,Log 10 LC50,NCI-H322M,>-4.3
same,Log 10 LC50,Hs-578T,>-4.3
same,Log 10 LC50,NCI-H23,-5.07
same,Log 10 LC50,OVCAR-8,-4.69
same,Log 10 LC50,BT-549,-5.76
same,Log 10 LC50,[4],>-4.3
same,Log 10 LC50,KM12,>-4.3
same,Log 10 LC50,SK-OV-3,>-4.3
same,Log 10 LC50,HCC 2998,-6.65
same,Log 10 LC50,NCI-H226,>-4.3
same,Log 10 LC50,OVCAR-3,>-4.3
same,Log 10 LC50,COLO 205,-4.69
same,Log 10 LC50,HCT-15,>-4.3
same,Log 10 LC50,MDA-MB-231,-4.58
same,Log 10 LC50,[5],-5.21
same,IC50,[6],150 nM
same,Log 10 LC50,SN12C,-5.65
same,Log 10 LC50,HOP-92,-4.42
same,Log 10 LC50,SK-MEL-5,-4.85
same,Log 10 LC50,IGROV-1,>-4.3
same,Log 10 LC50,Malme-3M,>-4.3
same,Log 10 LC50,NCI-H460,-4.81
same,Log 10 LC50,MCF7S,-4.54
same,Log 10 LC50,MOLT-4,>-4.3
same,Log 10 LC50,MDA-N,>-4.3
same,Log 10 LC50,OVCAR-5,-4.43
same,Log 10 LC50,A498,>-4.3
same,Log 10 LC50,SF-295,>-4.3
same,Log 10 LC50,SNB-75,-5.78
same,Log 10 LC50,SF-539,>-4.3
same,Log 10 LC50,SNB-19,>-4.3
same,Log 10 LC50,UACC-62,-6.49
same,Log 10 LC50,NCI/ADR-RES,-4.33
same,Log 10 LC50,TK-10,-4.33
same,Log 10 LC50,HCT-116,-4.67
same,Log 10 LC50,HT-29,-4.41
same,Log 10 LC50,EKVX,-4.73
same,Log 10 LC50,RXF 393,-6.86
same,IC50,L1210,180 nM
same,Log 10 LC50,HL-60,>-4.3
same,Log 10 LC50,ACHN,>-4.3
same,Log 10 LC50,SK-MEL-28,>-4.3
same,Log 10 LC50,HOP-62,>-4.3
COc1ccc(/C=C/C(=O)Nc2cc(N)c3ccccc3c2CCCl)nc1,IC50,[6],750 nM
same,IC50,L1210,550 nM
COc1cc2cc(C(=O)Nc3cc(OCc4ccccc4)c4ccccc4c3CCCl)[nH]c2c(OC)c1OC,IC50,[6],> 100000 nM
same,IC50,L1210,51000 nM

# — ChEMBL document CHEMBL1144439, “A novel class of in vivo active anticancer agents: achiral seco-amino- and seco-hydroxycyclopropylbenz[e]indolone (seco-CBI) analogues of the duocarmycins and CC-1065” (J Med Chem, 2005)
